Redox H2O2 prof – compounds producing H2O2 with reducing agent – biochemical, NIH compound library profiling, artefact control for MLSCN library redox annotation, primary screen. DTT-dependent redox cycling H2O2, phenol red/HRP absorbance; 100% = 100 µM peroxide control, 0% = buffer. activation, % at 10 µM. 0.03% of 200,000 active;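 active = activation of at least 50% relative to the plate's high and low controls in the primary single-dose screen; inactive = activation below 50%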;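 note: compound incubated with DTT at 0.8 mM final as the reducing agent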
RBBP9 inh – inhibitors of human serine hydrolase RBBP9. O75884. recombinant RBBP9, FP-Rh probe fluorescence polarization. inhibition, % at 7.94 µM. 0.2% of 220,000 active. AID 1515;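 active = inhibition above the campaign mean of all tested compounds plus 3 SD, cut at about 14% in these data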;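 note: plate controls were DMSO wells with RBBP9 for no effect and wells lacking RBBP9 protein for full effect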
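Test system: recombinant human RBBP9; Timing: 30 min then 45 min, 25 °C; Detection: fluorescence polarization; Control set: RBBP9 with DMSO as uninhibited control, no-protein wells as full inhibition; Compound dosing: one concentration, 7.94 µM nominal, 0.794% DMSO; Probe or stimulus: FP-Rh activity-based probe, 375 nM before mixing.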
PKD1 inh – PKD1 (human) kinase inhibition; Q15139; PKD1 kinase fluorescence polarization assay; inhibition, % (no concentration beside the values); 0.056% of 200,000 active; in the data active = inhibition above about 50%
Target sequence (Q15139 whole entry, looked up): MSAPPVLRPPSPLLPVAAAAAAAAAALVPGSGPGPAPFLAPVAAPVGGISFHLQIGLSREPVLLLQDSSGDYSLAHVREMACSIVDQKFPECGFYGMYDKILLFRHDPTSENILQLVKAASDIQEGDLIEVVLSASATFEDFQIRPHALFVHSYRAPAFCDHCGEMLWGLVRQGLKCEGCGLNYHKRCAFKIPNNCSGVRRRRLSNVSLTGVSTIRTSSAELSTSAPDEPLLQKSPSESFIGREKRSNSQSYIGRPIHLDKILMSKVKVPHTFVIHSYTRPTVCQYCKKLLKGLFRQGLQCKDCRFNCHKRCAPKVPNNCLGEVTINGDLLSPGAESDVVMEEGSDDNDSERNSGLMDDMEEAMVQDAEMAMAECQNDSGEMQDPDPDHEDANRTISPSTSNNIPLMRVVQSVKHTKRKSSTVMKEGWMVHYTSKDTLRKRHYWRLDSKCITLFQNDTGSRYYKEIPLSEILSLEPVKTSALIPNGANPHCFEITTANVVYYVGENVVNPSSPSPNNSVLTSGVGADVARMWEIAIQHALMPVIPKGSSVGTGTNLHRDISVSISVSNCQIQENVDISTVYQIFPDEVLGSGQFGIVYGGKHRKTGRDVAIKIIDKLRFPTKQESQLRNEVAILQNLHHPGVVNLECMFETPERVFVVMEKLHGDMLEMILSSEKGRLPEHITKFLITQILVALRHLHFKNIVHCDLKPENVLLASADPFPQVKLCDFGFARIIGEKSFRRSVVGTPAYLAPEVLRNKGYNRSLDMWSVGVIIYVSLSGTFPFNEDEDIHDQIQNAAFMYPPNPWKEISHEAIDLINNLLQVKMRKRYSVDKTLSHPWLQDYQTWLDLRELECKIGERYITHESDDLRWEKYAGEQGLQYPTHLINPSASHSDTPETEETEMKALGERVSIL
p97 inhibitor – human p97 ATPase inhibition. 0.42% of 220,000 active. recombinant p97 ATPase, Kinase-Glo ATP luminescence, 3 h. P55072. inhibition, % at 8 µM. AID 1481; in the data active = inhibition above about 15%;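 note: 0% = DMSO vehicle and 100% = wells lacking enzyme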
Arbovirus inh – blocks arbovirus infection. arbovirus infection cell-based antiviral screen. inhibition, % at 10 µM. 0.37% of 200,000 active. AID 1251; in the data active = inhibition above about 30%
Wee1 stabilizer – blocks degradation of human Wee1 kinase | 1.2% of 220,000 active | reporter increase, % at 5 µM | HeLa Luc-Wee1K328M stability, luciferase luminescence; 100% = proteasome inhibitor MG132 effect;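 active = activation above the mean of all tested compounds plus 3 SD, set per screening run, cut at about 8.8% in these data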;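 note: cells exposed to compound for 20 h before luminescence read; 0% = DMSO alone and 100% = MG132 at 30 µM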
* = called active by the depositor; . = no result shown. In the library only some 2.2% were active in any assay of this set; here they are far more common.

SMILES	Redox H2O2 prof	RBBP9 inh	PKD1 inh	p97 inhibitor	Arbovirus inh	Wee1 stabilizer
COC(=O)[C@@H]1CC[C@H](C)[C@@H](c2ccc(C)cc2)N1C(=O)c1ccc(/C=N/O[C@@H](C)c2cn([C@H](CO)Cc3ccccc3)nn2)cc1	1	-2	10	-3	-31	-3
Cc1nc(Nc2ccccc2)sc1-c1ccccc1	0	11	-11	1	33*	3
CCc1ccc(CC2S/C(=C(\C#N)C(C)=O)NC2=O)cc1 (stereo unspecified)	-3	-3	-4	3	33*	4
O=C(/C=C/Nc1ccc(F)cc1)c1ccc(Br)cc1	-2	-4	-4	0	-3	9.4*
O=c1cc(O)c2ccc(O)cc2o1	0	1	-4	13	3	2
Cc1ccc(S(=O)(=O)C2(C(=O)Nc3cccnc3)CC2)cc1	0	-8	-1	7	0	-2
O=C(NNC(=S)NC(=O)c1cccnc1)c1ccccc1	-1	-11	4	1	-14	-2
CCC(Oc1ccccc1)C(=O)O/N=C(\N)c1ccc(OC)c(OC)c1 (stereo unspecified)	0	-5	-7	-2	0	1
COCCCn1c(SCC(=O)NNC(=O)c2cccc(O)c2)nnc1-c1ccncc1	0	4	-3	3	1	-1
CN1C2CCC1CC(NC(=O)CSc1ccc(C(C)(C)C)cc1)C2 (stereo unspecified)	.	-9	.	-5	.	9.6*
CC(C(=O)Nc1ccccc1-c1ccccc1)N1CCN(S(=O)(=O)c2ccccc2)CC1 (stereo unspecified)	1	7	-4	-2	61*	-1
Cc1cc(C)nc(SCc2ccc(C(=O)N/N=C/c3cccc(O)c3O)cc2)n1	1	-6	-2	15*	-22	2
CSc1nc2n(n1)C(C)C1=C(CCCC1=O)N2 (stereo unspecified)	7	-7	4	5	-2	9.2*
CC(C)(C)c1ccc(N/N=C(\C#N)S(=O)(=O)C(C)(C)C)cc1	0	-6	1	-9	34*	-2
COc1cc(-c2nnc(-c3ccc(N4CCOCC4)cc3)o2)cc(OC)c1OC	2	-1	6	3	48*	0
CC(C)(C)n1nnnc1C(c1ccc(C(F)(F)F)cc1)N(Cc1ccc(F)cc1)Cc1ccco1 (stereo unspecified)	1	-4	-1	-5	32*	4
O=C(CNC(=O)c1ccco1)OCc1cccc(Cl)c1	2	1	2	-1	1	9.4*
COc1ccccc1N1CCN(C(=O)c2ccc(CS(=O)(=O)c3ccccc3OC)o2)CC1	-2	-8	2	-3	1	9.8*
Cc1ccc(C(=O)c2coc3cc([N+](=O)[O-])c(O)c([N+](=O)[O-])c23)cc1	0	12	-4	3	37*	0
O=C1CC(c2ccccc2)=NN1c1nc(-c2ccccc2)cs1	0	-1	-8	5	10	11*
CCCOc1ccc(N2C(=O)CC(N3CCC(c4nncn4CC)CC3)C2=O)cc1 (stereo unspecified)	0	-6	0	-3	1	-1
C(=C\c1ccccc1)/CSc1ccccn1	0	-9	-5	0	10	9.2*
COc1ccc(CSc2nnnn2-c2ccccc2)cc1	0	-1	1	-1	-1	0
N/C(=N\OC(=O)c1ccco1)c1ccccn1	0	6	1	-8	1	10*
COC(=O)c1ccccc1NC(=O)NCc1c(C)nn(C)c1C	0	-3	5	0	-9	-4
SMILES	Redox H2O2 prof	RBBP9 inh	PKD1 inh	p97 inhibitor	Arbovirus inh	Wee1 stabilizer
CSc1sc(-c2ccnc(=S)[nH]2)c(-c2ccccc2)c1C#N	.	-1	.	5	.	9.8*
Cc1ccc(CN2CCNC(=O)C2CC(=O)NC2CCCCCC2)o1 (stereo unspecified)	-1	-8	-5	-1	6	-1
CC1=NN(CCC#N)C(=O)/C1=C/c1ccc(N(C)C)cc1	0	-12	-3	-11	14	-2
O=C(/C=C/c1ccccc1Cl)Nc1ccccc1	.	-5	.	4	.	9.3*
O=C(CCN1C(=O)c2ccccc2C1=O)N(CCO)Cc1ccccc1	2	-8	-5	8	9	-2
CCOC(=O)c1ccc(NS(=O)(=O)c2cccc3nsnc23)cc1	0	-2	-10	4	10	1
CN(C)c1ccc(C(=O)OCC(=O)c2cccs2)cc1	0	-12	3	1	2	9.0*
CC(C)c1ccc(/C=N/NC(=O)c2ccccn2)cc1	.	-3	.	-8	.	0
CCC(C)(C)NC(=O)C(c1ccc(C)cc1)N(CCN1CCOCC1)C(=O)CNC(=O)c1cccs1 (stereo unspecified)	0	-12	-5	4	11	1
Cc1cc(C)cc(NC(=O)OCCN2CCN(Cc3ccccc3)CCC2=O)c1	0	5	-9	0	8	-3
O=S(=O)(Nc1ccc(N2CCOCC2)cc1)c1ccccc1	0	0	-6	4	4	-3
CCn1c(=O)cc(SCC(=O)Nc2ccc(C)cn2)c2ccccc21	1	2	6	3	-12	2
Fc1cccc(Cl)c1CNC(c1ccccc1)c1ccccc1	1	4	6	2	-2	9.1*
O=C(CC1C(=O)NCCN1Cc1c(F)cccc1Cl)NCCc1ccccn1 (stereo unspecified)	-1	-5	8	1	-4	9.5*
O=C(CC12CC3CC(CC(C3)C1)C2)N1CCCC1	0	-4	1	-3	6	-2
Cc1ccc(-n2cc(-c3ccccc3)c3c(NN4CCOCC4)ncnc32)cc1	0	-5	1	0	-18	3
CS(=O)(=O)C1=NSC2=NC(=O)/C(=C\c3ccc(-c4ccccc4)o3)C(=N)N21	0	-2	-12	7	60*	1
CSc1nc(C)c(C(=O)C[n+]2ccccc2)cc1C#N	.	12	.	6	.	9.8*
O=C(CN1CCCCCC1)N/N=C/c1cccs1	0	-4	-2	-2	46*	-1
CCOC(=O)c1sc(NC(=S)NC(=O)C23CC4CC(CC(C4)C2)C3)cc1C	1	-1	-4	5	-3	9.4*
O=C(O)c1ccc(-c2nc(-c3ccccc3)cs2)cc1	-1	-8	2	1	5	9.6*
Cc1cc(C)cc(-n2cccc2/C=C2/C(=N)N3C(=NC2=O)SN=C3S(C)(=O)=O)c1	-1	-14	-5	0	17	2
